Test results reported in ChEMBL document CHEMBL4371051, “Synthesis and SAR of novel capsazepine analogs with significant anti-cancer effects in multiple cancer types” (Bioorg Med Chem, 2019).
pIC50: −log10 of the molar value. Active and inactive are the calls of the source. No cut-off for these calls is given here.

How the values were obtained:
HeLa [1] = experiment: Antiproliferative activity against human HeLa cells after 24 hrs by cell titer 96 aqueous non-radioactive cell proliferation assay; type: functional, cell-based
Procedure, shortened: (§1)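 Cells kept in high-glucose DMEM with 10% FBS and 1% penicillin/streptomycin at 37°C, 5% CO2. They were exposed for 24 h to compound in serum-free DMEM, with final EtOH ≤0.1% (ethanol stocks made fresh). Viability was read by MTS absorbance against vehicle-treated controls; n=4 per group.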

[2] = Toxicity in athymic nude mouse xenografted with human HeLa cells assessed as effect on motor functions at 40 ug, administered intra-tumorally every day for 14 days; conditions: in vivo, other, 336 h
PC-3 = experiment: Antiproliferative activity against human PC3 cells after 24 hrs by cell titer 96 aqueous non-radioactive cell proliferation assay; type: functional, cell-based; conditions: PC-3, 24 h; procedure, shortened: as §1
HSC-3 = experiment: Antiproliferative activity against human HSC3 cells after 24 hrs by cell titer 96 aqueous non-radioactive cell proliferation assay; type: functional, cell-based; conditions: HSC-3, 24 h; procedure, shortened: as §1
NCI-H460 = experiment: Antiproliferative activity against human NCI-H460 cells after 24 hrs by cell titer 96 aqueous non-radioactive cell proliferation assay; type: functional, cell-based; conditions: NCI-H460, 24 h; procedure, shortened: as §1
[3] = Toxicity in athymic nude mouse xenografted with human HeLa cells assessed as effect on mobility at 40 ug, administered intra-tumorally every day for 14 days; conditions: in vivo, other, 336 h
HeLa [4] = experiment: Antitumor activity against human HeLa cells xenografted in athymic nude mouse assessed as tumor volume at 40 ug, administered intra-tumorally every day for 14 days (reference value: 562 mm3); type: functional
[5] = Toxicity in athymic nude mouse xenografted with human HeLa cells assessed as effect on adjacent non-malignant tissues at 40 ug, administered intra-tumorally every day for 14 days; conditions: in vivo, other, 336 h
MDA-MB-231 = experiment: Antiproliferative activity against human MDA231 cells after 24 hrs by cell titer 96 aqueous non-radioactive cell proliferation assay; type: functional, cell-based; conditions: MDA-MB-231, 24 h; procedure, shortened: as §1
[6] = Toxicity in athymic nude mouse xenografted with human HeLa cells assessed as effect on respiration at 40 ug, administered intra-tumorally every day for 14 days; conditions: in vivo, other, 336 h
[7] = Toxicity in athymic nude mouse xenografted with human HeLa cells assessed as decrease in body weight at 40 ug, administered intra-tumorally every day for 14 days; conditions: in vivo, other, 336 h
[8] = Toxicity in athymic nude mouse xenografted with human HeLa cells assessed as effect on neurological function at 40 ug, administered intra-tumorally every day for 14 days; conditions: in vivo, other, 336 h
[9] = biological target: Transient receptor potential cation channel subfamily V member 1 (Homo sapiens) (UniProt Q8NER1); experiment: Agonist activity at TRPV1 (unknown origin) expressed in CHO cells assessed as increase in calcium influx by Calcium 6 dye-based FLIPR assay; type: cell-based
Sequence of Transient receptor potential cation channel subfamily V member 1 (Homo sapiens) (Q8NER1 whole entry): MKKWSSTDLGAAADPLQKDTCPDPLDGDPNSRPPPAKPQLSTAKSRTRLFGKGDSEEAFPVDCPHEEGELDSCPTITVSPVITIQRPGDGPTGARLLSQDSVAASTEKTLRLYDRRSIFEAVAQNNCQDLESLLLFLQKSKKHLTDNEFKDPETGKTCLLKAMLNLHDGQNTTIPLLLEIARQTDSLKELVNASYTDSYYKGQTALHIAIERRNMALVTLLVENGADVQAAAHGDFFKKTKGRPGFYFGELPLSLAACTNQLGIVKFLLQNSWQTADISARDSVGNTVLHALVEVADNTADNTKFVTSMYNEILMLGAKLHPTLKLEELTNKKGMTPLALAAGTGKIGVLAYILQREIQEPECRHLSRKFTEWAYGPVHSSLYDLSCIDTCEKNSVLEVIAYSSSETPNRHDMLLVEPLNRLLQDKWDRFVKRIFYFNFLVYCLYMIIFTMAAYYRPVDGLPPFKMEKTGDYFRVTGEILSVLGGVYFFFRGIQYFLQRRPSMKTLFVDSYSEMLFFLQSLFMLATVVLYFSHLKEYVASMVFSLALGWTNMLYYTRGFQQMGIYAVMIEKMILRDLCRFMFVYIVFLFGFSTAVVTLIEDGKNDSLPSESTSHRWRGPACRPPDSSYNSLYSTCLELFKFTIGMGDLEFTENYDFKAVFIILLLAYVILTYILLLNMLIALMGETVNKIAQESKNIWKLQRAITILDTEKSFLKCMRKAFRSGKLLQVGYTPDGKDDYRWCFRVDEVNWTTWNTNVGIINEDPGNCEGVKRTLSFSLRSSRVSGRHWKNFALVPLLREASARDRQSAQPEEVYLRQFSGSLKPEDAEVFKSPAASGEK
Procedure, shortened: (§2)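 CHO cells stably overexpressing TRPV1, grown at 37°C in 5% CO2. 9x10³ cells per well, loaded with Calcium 6 dye for 2 h. Dose-response curves were run, then compounds at 1 μM were compared with 100 nM capsaicin as the positive control and 1 μM CPZ as the negative control. Calcium influx was read as the change in fluorescence at 535 nm; n=3 per group.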

[10] = biological target: Transient receptor potential cation channel subfamily V member 1 (Homo sapiens) (UniProt Q8NER1); experiment: Agonist activity at TRPV1 (unknown origin) expressed in CHO cells assessed as increase in calcium influx at 1 uM by Calcium 6 dye-based FLIPR assay; type: cell-based; procedure, shortened: as §2
[11] = biological target: Transient receptor potential cation channel subfamily V member 1 (Homo sapiens) (UniProt Q8NER1); experiment: Antagonist activity at TRPV1 (unknown origin) expressed in CHO cells assessed as inhibition of capsaicin-induced increase in calcium influx at 1 uM pretreated before 100 nM capsaicin addition by Calcium 6 dye-based FLIPR assay; type: cell-based
Procedure, shortened: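 CHO-TRPV1 cells, 9x10³ per well, loaded with Calcium 6 dye for 2 h. Cells were pretreated with 1 μM compound, then challenged with 100 nM capsaicin. TRPV1 inhibition was judged from the change in fluorescence at 535 nm.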

HeLa [12] = experiment: Potency index, ratio of capsazepine IC50 to compound IC50 for antiproliferative activity against human HeLa cells; type: functional

Compound | pIC50 (HeLa [1]) | further results
CC(C)C1c2cc(O)c(O)cc2CCN1C(=S)NCc1ccccc1 (configuration not stated) | 4.46 | 
CC(C)C1c2cc(O)c(O)cc2CCN1C(=S)NCCc1ccccc1 (configuration not stated) | 4.17 | 
Oc1ccc2c(c1)CN(C(=S)NCCc1ccc(Cl)cc1)CCC2 | 4.30 | 
COc1ccc2c(c1)CCCN(C(=S)NCCc1ccc(Cl)cc1)C2 | < 4.00 | 
COc1ccc(CCNC(=S)N2CCc3cc(O)c(O)cc3C2)cc1 | < 4.00 | 
Oc1cc2c(cc1O)CN(C(=S)NCCc1ccc(F)cc1)CC2 | 4.60 | 
CN(CCc1ccc(O)c(O)c1)C(=S)NCCc1ccc(Cl)cc1 | 4.52 | 
Oc1cc2c(cc1O)CN(C(=S)NCCc1ccc(Cl)cc1)C2 | 4.07 | 
COc1ccc2c(c1)CN(C(=S)NCCc1ccc(Cl)cc1)CCC2 | < 4.00 | 
CC(C)C1c2cc(O)c(O)cc2CCN1C(=S)NCCc1ccc(Cl)cc1 (configuration not stated) | 4.26 | 
Oc1cc2c(cc1O)C(c1ccccc1)N(C(=S)NCCc1ccc(F)cc1)CC2 (configuration not stated) | 4.77 | 
CN(Cc1ccc(O)c(O)c1)C(=S)NCCc1ccc(Cl)cc1 | < 4.00 | 
COc1cc2c(cc1OC)CN(C(=O)NCCc1ccc(Cl)cc1)CC2 | < 4.00 | 
Oc1cc2c(cc1O)CN(C(=S)NCCc1ccc(Cl)cc1Cl)CC2 | 4.52 | 
CN(Cc1ccc(O)c(O)c1)C(=O)NCCc1ccc(Cl)cc1 | 4.52 | 
Oc1cc2c(cc1O)C(c1ccccc1)N(C(=S)NCCc1ccc(Cl)cc1)CC2 (configuration not stated) | > 5.30 | 

Compound | pIC50 (HeLa [1]) | further results
Oc1cc2c(cc1O)CN(C(=S)NCCc1ccc(Cl)cc1)CC2 | > 5.00 | Activity [2]: Non-Toxic; pIC50 (PC-3): 4.89; pIC50 (HSC-3): 4.70; pIC50 (NCI-H460): 4.64; Activity [3]: Non-Toxic; Activity (HeLa [4]): 351 mm3; Activity [5]: Non-Toxic; pIC50 (MDA-MB-231): 5.30; Activity [6]: Non-Toxic; Activity [7]: Non-Toxic; Activity [8]: Non-Toxic; Activity [9]: Dose-dependent effect
Oc1ccc2c(c1)CCCN(C(=S)NCCc1ccc(Cl)cc1)C2 | 4.19 | 
CC(C)C1c2cc(O)c(O)cc2CCN1C(=S)NCCc1ccc(F)cc1 (configuration not stated) | 4.55 | 
Oc1cc2c(cc1O)CN(C(=S)NCCc1ccc(Cl)cc1)CCC2 [CAPSAZEPINE] | 4.52 | 
Oc1cc2c(cc1O)C(c1ccccc1)N(C(=S)NCCc1ccc(Cl)cc1Cl)CC2 (configuration not stated) | 4.70 | 
Oc1cc2c(cc1O)CN(C(=S)NCCc1ccccc1)CC2 | 4.60 | 
COc1ccc(CCNC(=S)N2CCc3cc(O)c(O)cc3C2c2ccccc2)cc1 (configuration not stated) | 4.62 | 
Oc1cc2c(cc1O)C(c1ccccc1)N(C(=S)NCCc1ccccc1)CC2 (configuration not stated) | 4.60 | 
Oc1cc2c(cc1O)CN(C(=S)NCc1ccccc1)CC2 | < 4.00 | 
O=C(NCCc1ccc(Cl)cc1)N1CCc2cc(O)c(O)cc2C1 | 4.82 | 
COc1ccc(CN(C)C(=O)NCCc2ccc(Cl)cc2)cc1OC | < 4.52 | 
COc1cc2c(cc1OC)CN(C(=S)NCCc1ccc(Cl)cc1)CC2 | < 4.00 | 
CC(C)C1c2cc(O)c(O)cc2CCN1C(=S)NCCc1ccc(Cl)cc1Cl (configuration not stated) | 4.34 | 
Oc1cc2c(cc1O)C(c1ccccc1)N(C(=S)NCc1ccccc1)CC2 (configuration not stated) | > 5.30 | Activity [10]: inactive; Activity [2]: Non-Toxic; pIC50 (PC-3): 5.60; pIC50 (HSC-3): 5.70; pIC50 (NCI-H460): 4.38; Activity [3]: Non-Toxic; Activity (HeLa [4]): 283 mm3; Activity [5]: Non-Toxic; pIC50 (MDA-MB-231): 4.49; Activity [6]: Non-Toxic; Activity [7]: Non-Toxic; Activity [8]: Non-Toxic; inhibition [11]: inactive; Ratio IC50 (HeLa [12]): 6
CN(CCc1ccc(O)c(O)c1)C(=O)NCCc1ccc(Cl)cc1 | < 4.52 | 
